In ChEMBL document CHEMBL5357045, “Development of pharmacophore models for AcrB protein and the identification of potential adjuvant candidates for overcoming efflux-mediated colistin resistance” (2024) one finds MIC and Activity data, which are given here for 25 compounds.

Assay [1] relates to Escherichia coli. The assay is described as follows: Antibacterial activity against Escherichia coli by broth dilution method. The format is functional.
Assay [2] has as its system Escherichia coli. The assay is described as follows: Antibacterial activity against Escherichia coli BW25113. The format is functional.
Assay [3] deals with Escherichia coli. Put plainly: Antibacterial activity against Escherichia coli. Type of assay: functional.
Assay [4] deals with Morganella morganii. Put plainly: Antibacterial activity against Morganella morganii UM869 incubated for 16 to 18 hrs by broth microdilution method. Type of assay: functional. As to conditions: time 16-18 hrs. In a few lines: (§1)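 CLSI broth microdilution in cation-adjusted Mueller–Hinton broth, inoculum 5×10^5 CFU mL−1. Ranges tested: colistin 1024–2 μg mL−1, CCCP 80–1 μg mL−1, argatroban 1024–2 μg mL−1. Incubation is 37 °C for 16–18 h. Growth is visualized with triphenyl tetrazolium chloride, and the MIC is interpreted by CLSI breakpoint criteria.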

Assay [5] relates to Morganella morganii. The assay is described as follows: Antibacterial activity against Morganella morganii UM573 assessed as efflux pump inhibition by measuring mean fluorescence intensity incubated for 30 mins by EtBr staining based assay. The format is functional, organism-based. An outline of the steps: (§2)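 Isolates grown in LB broth and adjusted to 0.5 McFarland. Cultures with no drug, CCCP or test agent (fraction of each agent's MIC per isolate) were shaken 30 min at 37 °C, then swabbed cartwheel-style onto TSA plates containing EtBr 2.5 mg L⁻¹ and incubated 18 h at 37 °C. Swab fluorescence was imaged and mean intensity compared by Student's t-test. K. pneumoniae ATCC13882 and SDL79 served as controls.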

The test system of assay [6] is Klebsiella pneumoniae. Put plainly: Antibacterial activity against Klebsiella pneumoniae UK48 incubated for 16 to 18 hrs by broth microdilution method. The format is functional. As to conditions: time 16-18 hrs. An outline of the steps:
as §1

The subject of assay [7] is Morganella morganii. Put plainly: Bacteriostatic activity against Morganella morganii UM573 incubated for 24 hrs by time-kill assay. The format is functional, organism-based. An outline of the steps: (§3)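 Log-phase cultures (~5×10^6 CFU mL−1) in cation-adjusted Mueller–Hinton broth at 37 °C are given drugs alone or combined at ¼ MIC; untreated growth is the control. At 0, 4, 8, 12 and 24 h, samples are diluted […] in 0.7% NaCl, 100 µL is plated on Mueller–Hinton agar overnight at 37 °C, and colonies are counted. Three repeats, mean reported.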

For assay [8], the system named is Klebsiella pneumoniae. Put plainly: Bacteriostatic activity against Klebsiella pneumoniae UK48 incubated for 24 hrs by time-kill assay. Type of assay: functional, organism-based. An outline of the steps: as §3
In assay [9] the test system is Morganella morganii. Put plainly: Bacteriostatic activity against Morganella morganii UM869 incubated for 24 hrs by time-kill assay. The format is functional, organism-based. In a few lines:
as §3

Assay [10] relates to Klebsiella pneumoniae. The assay is described as follows: Antibacterial activity against Klebsiella pneumoniae UK48 assessed as efflux pump inhibition by measuring mean fluorescence intensity incubated for 30 mins by EtBr staining based assay. Type of assay: functional, organism-based. An outline of the steps: as §2
Assay [11] has as its system Morganella morganii. Put plainly: Antibacterial activity against Morganella morganii UM869 assessed as efflux pump inhibition by measuring mean fluorescence intensity incubated for 30 mins by EtBr staining based assay. Type of assay: functional, organism-based. An outline of the steps:
as §2

Assay [12] concerns Morganella morganii. The assay is described as follows: Antibacterial activity against Morganella morganii UM573 incubated for 16 to 18 hrs by broth microdilution method. The format is functional. As to conditions: time 16-18 hrs. An outline of the steps: as §1
Assay [13] has as its system Morganella morganii. Put plainly: Synergistic antibacterial activity against Morganella morganii UM573 in presence of colistin by checkerboard assay. Type of assay: functional. An outline of the steps:
(§4)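 Checkerboard run in triplicate in cation-supplemented Mueller–Hinton broth. Colistin 512 to 1 µg mL−1 is crossed with argatroban 256 to 2 µg mL−1. Inoculum is ~5–6×10^5 CFU mL−1, incubated 37 °C for 24 h. ΣFIC = C_A/MIC_A + C_B/MIC_B, where C is each drug's concentration in combination at the MIC well.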

Assay [14] has as its system Klebsiella pneumoniae. Put plainly: Synergistic antibacterial activity against Klebsiella pneumoniae UK48 in presence of colistin by checkerboard assay. The format is functional. An outline of the steps: as §4
For assay [15], the system named is Morganella morganii. Put plainly: Synergistic antibacterial activity against Morganella morganii UM869 in presence of colistin by checkerboard assay. Type of assay: functional. In a few lines: as §4
Assay [16] has as its system Escherichia coli. Put plainly: Antibacterial activity against Escherichia coli ATCC 35218. The format is functional.
The test system of assay [17] is Escherichia coli. The assay is described as follows: Antibacterial activity against Escherichia coli APEC_O2. Type of assay: functional.
For assay [18], the system named is Escherichia coli. Put plainly: Antibacterial activity against Escherichia coli AG100A. Type of assay: functional.

SMILES strings stand for the structures. Values after ≈ are worked out from the molar mass of the structure shown. Active and inactive are the calls of the source.

On to `O=C(Nc1ccccc1)c1ccccc1C(=O)Nc1ccccc1`, for which inhibition of growth in the assay with Escherichia coli [1] (MIC) required 64 µg/mL (≈ 202 µM).

Take `O=c1c(O)c(-c2ccc(O)c(O)c2)oc2cc(O)cc(O)c12` [QUERCETIN]: the MIC in the assay with Escherichia coli [2] was determined as 1020 µg/mL (≈ 3390 µM).

Compound `CN(C)CCC=C1c2ccccc2CCc2ccccc21` [AMITRIPTYLINE] returned an MIC against Escherichia coli [2] of 444 µg/mL (≈ 1600 µM).

Turning to `OC(c1cc(-c2ccc(C(F)(F)F)cc2)nc(C(F)(F)F)c1)C1CCCCN1` (centres undefined) [ENPIROLINE], in the assay with Escherichia coli [1], the MIC amounted to 20.2 µg/mL (≈ 50 µM).

Regarding `Nc1ccnc2ccccc12` [QUINOLIN-4-AMINE], the MIC in the assay with Escherichia coli [1] came to 14.4 µg/mL (≈ 100 µM).

Regarding `Cc1onc(-c2ccccc2)c1C(=O)N[C@@H]1C(=O)N2[C@@H]1SC(C)(C)[C@@H]2C(=O)O` [OXACILLIN], the MIC in the assay on Escherichia coli [3] was 1020 µg/mL (≈ 2550 µM).

As for `O=c1c2cc(O)c(O)cc2oc2cc(O)c([C@@H]3O[C@H](CO)[C@@H](O)[C@H](O)[C@H]3O)c(O)c12` [MANGIFERIN], in the assay on Escherichia coli [2], inhibition of growth (MIC) required 512 µg/mL (≈ 1210 µM).

The compound `CC[C@H]1OC(=O)[C@H](C)[C@@H](O[C@H]2C[C@@](C)(OC)[C@@H](O)[C@H](C)O2)[C@H](C)[C@@H](O[C@@H]2O[C@H](C)C[C@H](N(C)C)[C@H]2O)[C@](C)(O)C[C@@H](C)C(=O)[C@H](C)[C@@H](O)[C@]1(C)O` [ERYTHROMYCIN] registered an MIC with Escherichia coli [3] of 367 µg/mL (≈ 500 µM).

`CC1(C)Cc2c(C#N)c(SCCc3ccccc3)nc(N3CCOCC3)c2CO1` registered an MIC with Escherichia coli [3] of 4.05 µg/mL (≈ 9.89 µM).

As for `N#CC(C#N)=NNc1cccc(Cl)c1` [CARBONYL CYANIDE M-CHLOROPHENYLHYDRAZONE], the MIC in the assay with Morganella morganii [4] stood at 20 µg/mL (≈ 97.7 µM); against Klebsiella pneumoniae [6], 5 µg/mL (≈ 24.4 µM); against Morganella morganii [12] it was 20 µg/mL (≈ 97.7 µM). Besides, the result in the assay with Morganella morganii [5], in the assay on Morganella morganii [7], with Klebsiella pneumoniae [8], with Morganella morganii [9], in the assay with Klebsiella pneumoniae [10] and with Morganella morganii [11] was Active.

Compound `CC[n+]1c(-c2ccccc2)c2cc(N)ccc2c2ccc(N)cc21` [HOMIDIUM] came in with an MIC against Escherichia coli [3] of 512 µg/mL.

Turning to `C[C@@H]1CNc2c(cccc2S(=O)(=O)N[C@@H](CCCNC(=N)N)C(=O)N2CC[C@@H](C)C[C@@H]2C(=O)O)C1`, the MIC against Morganella morganii [4] was no less than 512 µg/mL; with Morganella morganii [13], 128 µg/mL; in the assay on Klebsiella pneumoniae [6], no less than 512 µg/mL; with Klebsiella pneumoniae [14], 64 µg/mL; in the assay on Morganella morganii [15] it was 128 µg/mL; with Morganella morganii [12], no less than 512 µg/mL. In addition, the outcome in the assay on Morganella morganii [5], in the assay on Klebsiella pneumoniae [10] and in the assay with Morganella morganii [11] was Active. Moreover, the outcome in the assay on Morganella morganii [7], in the assay on Klebsiella pneumoniae [8] and with Morganella morganii [9] was inactive.

`C[C@H]1[C@H](C)CC[C@]2(C(=O)O)CC[C@]3(C)C(=CC[C@@H]4[C@@]5(C)CC[C@H](O)C(C)(C)[C@@H]5CC[C@]43C)[C@H]12` [URSOLIC ACID] showed an MIC in the assay with Escherichia coli [3] of 50 µg/mL (≈ 109 µM).

In the assay on Escherichia coli [16], `C[C@H]1[C@H](OC(=O)CCC(=O)O)O[C@@H]2O[C@@]3(C)CC[C@H]4[C@H](C)CC[C@@H]1[C@@]24OO3` [ARTESUNATE] showed an MIC of 4100 µg/mL (≈ 10700 µM).

Consider `O=C(Cc1cccs1)N[C@@H]1C(=O)N2C(C(=O)O)=C(/C=C/c3ccc([N+](=O)[O-])cc3[N+](=O)[O-])CS[C@H]12` [NITROCEFIN], for which the MIC against Escherichia coli [3] turned out to be 1.9 µg/mL (≈ 3.68 µM).

In turn, `CC(=O)NC[C@H]1CN(c2ccc(N3CCOCC3)c(F)c2)C(=O)O1` [LINEZOLID] showed an MIC in the assay on Escherichia coli [3] of 512 µg/mL (≈ 1520 µM).

In turn, `CN[C@H]1CC[C@@H](c2ccc(Cl)c(Cl)c2)c2ccccc21` [SERTRALINE] came in with an MIC with Escherichia coli [17] of 32 µg/mL (≈ 104 µM).

With `CC1=CC(=O)c2c(O)cccc2C1=O` [PLUMBAGIN], the MIC against Escherichia coli [2] worked out at 128 µg/mL (≈ 680 µM).

In turn, `CC(C)=CCC/C(C)=C/CO` [GERANIOL] gave an MIC in the assay on Escherichia coli [18] of 64 µg/mL (≈ 415 µM).

`CN(C)CCCN1c2ccccc2Sc2ccc(Cl)cc21` [CHLORPROMAZINE] gave an MIC with Escherichia coli [2] of 256 µg/mL (≈ 803 µM).

Take `CC(Cc1ccc(O)c(O)c1)C(C)Cc1ccc(O)c(O)c1` (centres undefined) [NORDIHYDROGUAIARETIC ACID]: 512 µg/mL (≈ 1690 µM) was the least that counted as inhibitory against Escherichia coli [2] (MIC).

Take `CC(C)=CC[C@@H](O)C1=CC(=O)c2c(O)ccc(O)c2C1=O` [SHIKONIN]: in the assay on Escherichia coli [2], the lowest concentration to inhibit growth (MIC) was 256 µg/mL (≈ 888 µM).

In the assay on Escherichia coli [16], `C[C@H]1[C@@H](O)O[C@@H]2O[C@@]3(C)CC[C@H]4[C@H](C)CC[C@@H]1[C@@]24OO3` [ARTENIMOL] yielded a minimal inhibitory concentration (MIC) of 1020 µg/mL (≈ 3600 µM).

As to `O=c1c(-c2ccc(O)cc2)coc2cc(O)ccc12` [DAIDZEIN], the MIC against Escherichia coli [3] stood at 16 µg/mL (≈ 62.9 µM).

`O=c1[nH]c2ccccc2n1C1CCN(CCCC(c2ccc(F)cc2)c2ccc(F)cc2)CC1` [PIMOZIDE]: in the assay with Escherichia coli [3], it took 92.3 µg/mL (≈ 200 µM) to inhibit growth (MIC).
